Data on 4 molecules can be found in publication PMC3467149 (ACS medicinal chemistry letters, 2012).

For assay [1], the system named is LRRK2 Ser910/Ser935 phosphorylation. The conditions noted are these: intraperitoneal doses of up to 100 mg/Kg; cited from earlier work.
Assay [2] has as its system GFP-LRRK2[A2016T] in HEK293 cells. Kind of assay: Ser910/Ser935 phosphorylation in HEK293 cells, GFP-LRRK2[A2016T]. The format is cell-based. The conditions noted are these: 90 min. Put shortly: (§1)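 HEK293 cells stably expressing the GFP-tagged LRRK2 mutant were treated with DMSO or increasing concentrations of test compound for 90 min. A reference LRRK2 inhibitor at 1 μM served as control. Cell lysates were immunoblotted for LRRK2 phospho-Ser910, phospho-Ser935 and total LRRK2.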

Assay [3] concerns JNK1/2/3. The assay can be described thus: KiNativ chemical proteomics of tissues from treated animals, JNK1/2/3. The assay is classed as in vivo, mouse.
Assay [4] concerns the target T1, GST-LRRKT[A2016T] (1,326–2,527) (Homo sapiens, UniProt Q5S007, A2016T).
T1 sequence (Q5S007 1326-2527 A2016T): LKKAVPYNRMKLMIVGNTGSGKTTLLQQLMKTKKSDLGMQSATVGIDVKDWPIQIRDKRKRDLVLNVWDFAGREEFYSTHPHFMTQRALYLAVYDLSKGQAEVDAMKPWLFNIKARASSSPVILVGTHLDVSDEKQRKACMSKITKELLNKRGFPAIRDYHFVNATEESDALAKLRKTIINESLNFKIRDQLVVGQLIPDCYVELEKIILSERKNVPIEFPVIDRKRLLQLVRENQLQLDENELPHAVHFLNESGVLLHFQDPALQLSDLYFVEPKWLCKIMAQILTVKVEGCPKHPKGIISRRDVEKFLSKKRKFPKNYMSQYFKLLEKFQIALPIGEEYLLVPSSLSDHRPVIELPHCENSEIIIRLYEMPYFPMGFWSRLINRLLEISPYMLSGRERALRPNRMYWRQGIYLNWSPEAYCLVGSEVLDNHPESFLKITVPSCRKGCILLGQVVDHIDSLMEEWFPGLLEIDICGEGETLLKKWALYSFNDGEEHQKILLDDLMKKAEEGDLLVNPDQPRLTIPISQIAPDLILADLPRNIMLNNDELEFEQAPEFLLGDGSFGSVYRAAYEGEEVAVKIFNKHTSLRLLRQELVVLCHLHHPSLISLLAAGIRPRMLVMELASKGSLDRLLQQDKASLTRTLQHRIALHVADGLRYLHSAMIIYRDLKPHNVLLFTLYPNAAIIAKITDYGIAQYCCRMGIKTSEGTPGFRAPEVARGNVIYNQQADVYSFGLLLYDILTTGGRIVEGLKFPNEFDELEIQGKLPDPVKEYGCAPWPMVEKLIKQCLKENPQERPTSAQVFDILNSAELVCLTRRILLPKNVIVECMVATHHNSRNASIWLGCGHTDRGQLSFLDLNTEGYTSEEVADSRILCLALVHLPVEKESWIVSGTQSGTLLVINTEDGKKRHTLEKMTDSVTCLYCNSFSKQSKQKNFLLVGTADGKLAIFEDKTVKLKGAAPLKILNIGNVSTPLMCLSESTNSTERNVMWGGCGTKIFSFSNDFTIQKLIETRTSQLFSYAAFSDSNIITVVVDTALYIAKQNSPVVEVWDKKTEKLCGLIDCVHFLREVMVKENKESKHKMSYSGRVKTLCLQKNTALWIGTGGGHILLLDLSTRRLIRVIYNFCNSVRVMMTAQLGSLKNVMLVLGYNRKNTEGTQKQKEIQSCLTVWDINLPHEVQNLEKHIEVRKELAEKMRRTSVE
Kind of assay: Biochemical inhibition of GST-LRRK2[A2016T]. The conditions noted are these: 20 µM Nictide, 100 µM ATP.

Assay [5] addresses LRRK2 (Mus musculus, UniProt Q5S006). The assay can be described thus: KiNativ chemical proteomics of tissues from treated animals, LRRK2. The assay is classed as in vivo. The conditions noted are these: for LRRK2 target engagement (KiNativ): spleen.
Assay [6] concerns GFP-LRRK2[G2019S+A2016T] in HEK293 cells. Kind of assay: Ser910/Ser935 phosphorylation in HEK293 cells, GFP-LRRK2[G2019S+A2016T]. The assay is classed as cell-based. The settings on record: 90 min. Put shortly: as §1
For assay [7], the system named is LRRK2 Ser910/Ser935 phosphorylation. The assay is classed as in vivo, mouse. The procedure, abridged:
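Mice received the test compound intraperitoneally at 100, 50, 30 or 10 mg/kg. Brain, spleen and kidney were collected, and endogenous LRRK2 was resolved by SDS-PAGE. Blots were probed with phospho-specific antibodies to Ser910 and Ser935 and for total LRRK2, with quantitative analysis of the blots.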

In assay [8] the test system is >150 protein and lipid kinases. Kind of assay: KiNativ chemical proteomics, other kinases of the panel. The assay is classed as in vivo, mouse. The settings on record: any dose (3–100 mg/kg).
Assay [9] has as its target T2, TBK1 (Mus musculus, UniProt Q9WUN2).
T2 sequence (Q9WUN2 1-729): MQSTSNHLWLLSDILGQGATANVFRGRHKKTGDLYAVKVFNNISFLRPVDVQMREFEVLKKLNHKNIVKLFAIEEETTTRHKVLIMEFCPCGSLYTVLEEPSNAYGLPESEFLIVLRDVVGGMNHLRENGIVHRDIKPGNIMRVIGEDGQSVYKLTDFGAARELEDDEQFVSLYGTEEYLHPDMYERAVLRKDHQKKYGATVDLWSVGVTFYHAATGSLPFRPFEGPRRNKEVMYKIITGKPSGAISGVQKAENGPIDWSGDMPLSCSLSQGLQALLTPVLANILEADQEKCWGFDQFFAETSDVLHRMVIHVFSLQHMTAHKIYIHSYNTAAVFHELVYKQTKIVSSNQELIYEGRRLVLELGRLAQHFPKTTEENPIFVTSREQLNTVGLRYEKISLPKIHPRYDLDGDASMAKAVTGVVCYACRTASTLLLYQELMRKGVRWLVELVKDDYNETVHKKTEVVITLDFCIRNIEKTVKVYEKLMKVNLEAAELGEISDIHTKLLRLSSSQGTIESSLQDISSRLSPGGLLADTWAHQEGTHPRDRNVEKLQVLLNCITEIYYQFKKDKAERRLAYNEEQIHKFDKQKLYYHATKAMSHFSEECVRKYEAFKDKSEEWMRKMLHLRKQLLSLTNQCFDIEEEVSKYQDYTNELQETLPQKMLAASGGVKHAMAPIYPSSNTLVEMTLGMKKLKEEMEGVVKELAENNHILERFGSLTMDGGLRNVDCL
The assay can be described thus: KiNativ chemical proteomics of tissues from treated animals, TBK1. The assay is classed as in vivo. The settings on record: read-out: TBK1 inhibition (KiNativ).

Assay [10] relates to panel of 451 kinases. The assay can be described thus: KinomeScan analysis. The assay is classed as binding. The settings on record: 1 µM.

Broadly, the inhibition is the change of the read-out against control, counted positive when it falls.

Where two headings read alike, the source gives them in different places.

Chain of LRRK2 (Q5S006 whole entry): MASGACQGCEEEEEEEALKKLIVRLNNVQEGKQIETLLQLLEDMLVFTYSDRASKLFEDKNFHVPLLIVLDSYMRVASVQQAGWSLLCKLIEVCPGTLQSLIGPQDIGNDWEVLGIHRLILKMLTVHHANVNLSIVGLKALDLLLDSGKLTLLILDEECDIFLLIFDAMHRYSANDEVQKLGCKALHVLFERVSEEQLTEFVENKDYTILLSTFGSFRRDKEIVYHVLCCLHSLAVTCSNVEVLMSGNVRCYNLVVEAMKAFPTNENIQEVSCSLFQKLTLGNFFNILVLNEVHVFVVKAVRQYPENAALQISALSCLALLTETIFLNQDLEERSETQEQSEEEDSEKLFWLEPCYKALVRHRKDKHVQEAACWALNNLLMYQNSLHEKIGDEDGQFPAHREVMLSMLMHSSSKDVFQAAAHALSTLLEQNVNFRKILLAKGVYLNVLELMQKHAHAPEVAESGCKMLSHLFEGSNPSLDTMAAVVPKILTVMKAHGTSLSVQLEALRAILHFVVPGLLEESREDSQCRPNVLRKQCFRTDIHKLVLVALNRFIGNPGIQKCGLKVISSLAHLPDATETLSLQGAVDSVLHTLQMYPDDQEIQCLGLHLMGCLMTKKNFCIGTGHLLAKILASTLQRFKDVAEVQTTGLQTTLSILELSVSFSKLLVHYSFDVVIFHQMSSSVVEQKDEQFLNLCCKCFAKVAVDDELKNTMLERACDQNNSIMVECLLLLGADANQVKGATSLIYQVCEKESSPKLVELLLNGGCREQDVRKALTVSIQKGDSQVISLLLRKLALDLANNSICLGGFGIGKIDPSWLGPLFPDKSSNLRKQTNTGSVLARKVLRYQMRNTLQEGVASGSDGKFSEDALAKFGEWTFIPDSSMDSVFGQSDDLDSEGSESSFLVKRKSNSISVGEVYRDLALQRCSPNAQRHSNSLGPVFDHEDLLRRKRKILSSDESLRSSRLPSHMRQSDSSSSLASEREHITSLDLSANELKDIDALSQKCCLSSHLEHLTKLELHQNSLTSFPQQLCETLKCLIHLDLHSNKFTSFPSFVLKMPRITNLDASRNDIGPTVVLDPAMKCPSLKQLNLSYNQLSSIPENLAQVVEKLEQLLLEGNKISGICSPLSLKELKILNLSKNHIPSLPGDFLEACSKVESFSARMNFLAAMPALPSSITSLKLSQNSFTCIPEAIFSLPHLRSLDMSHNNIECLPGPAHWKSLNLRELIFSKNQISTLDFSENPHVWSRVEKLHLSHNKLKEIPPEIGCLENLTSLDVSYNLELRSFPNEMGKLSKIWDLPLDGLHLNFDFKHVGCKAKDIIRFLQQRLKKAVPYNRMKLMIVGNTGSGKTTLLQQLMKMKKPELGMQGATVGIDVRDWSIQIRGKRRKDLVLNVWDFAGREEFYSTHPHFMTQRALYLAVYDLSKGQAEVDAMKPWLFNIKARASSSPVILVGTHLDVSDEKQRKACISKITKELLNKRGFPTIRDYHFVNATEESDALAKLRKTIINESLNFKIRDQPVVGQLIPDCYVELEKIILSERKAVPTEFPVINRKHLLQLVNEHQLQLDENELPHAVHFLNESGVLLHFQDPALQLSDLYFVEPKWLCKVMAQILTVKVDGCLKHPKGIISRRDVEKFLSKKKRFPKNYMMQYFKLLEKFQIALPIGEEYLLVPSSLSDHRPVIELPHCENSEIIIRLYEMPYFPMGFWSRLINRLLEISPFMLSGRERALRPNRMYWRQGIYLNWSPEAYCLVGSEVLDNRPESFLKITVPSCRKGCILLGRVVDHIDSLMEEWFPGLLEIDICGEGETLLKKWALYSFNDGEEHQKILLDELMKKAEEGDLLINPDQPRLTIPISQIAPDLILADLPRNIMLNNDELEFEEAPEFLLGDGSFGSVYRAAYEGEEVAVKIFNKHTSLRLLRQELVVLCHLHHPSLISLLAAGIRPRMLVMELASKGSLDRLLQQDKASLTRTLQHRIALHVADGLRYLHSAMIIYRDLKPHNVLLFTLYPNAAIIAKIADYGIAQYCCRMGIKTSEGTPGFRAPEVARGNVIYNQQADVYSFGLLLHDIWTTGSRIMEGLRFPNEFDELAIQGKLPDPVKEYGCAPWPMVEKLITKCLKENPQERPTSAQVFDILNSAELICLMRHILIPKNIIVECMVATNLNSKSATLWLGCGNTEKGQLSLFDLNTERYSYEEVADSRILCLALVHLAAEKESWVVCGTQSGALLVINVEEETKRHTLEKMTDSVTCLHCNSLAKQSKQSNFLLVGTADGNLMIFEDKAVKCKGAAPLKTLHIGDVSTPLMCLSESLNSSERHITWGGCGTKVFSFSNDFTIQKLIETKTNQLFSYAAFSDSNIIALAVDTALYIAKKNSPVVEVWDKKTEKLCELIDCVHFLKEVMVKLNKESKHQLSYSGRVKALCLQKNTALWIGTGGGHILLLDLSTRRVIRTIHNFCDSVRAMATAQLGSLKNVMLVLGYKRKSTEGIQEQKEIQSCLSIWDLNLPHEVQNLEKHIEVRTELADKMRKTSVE

For `COc1cc(N2CCC(N3CCN(C)CC3)CC2)ccc1Nc1ncc(Cl)c(Nc2ccccc2S(=O)(=O)C(C)C)n1` [TAE684], in assay [1], the “inhibition of phosphorylation of Ser910 and Ser935 of LRRK2 in mouse brain” value (“inhibition of phosphorylation … in mouse brain” below) was “none of these compounds are capable of effectively inhibiting”.

Regarding `CNc1nc(Nc2ccc(C(=O)N3CCOCC3)cc2OC)ncc1Cl` [Compound 4], the “concentration inducing dephosphorylation of Ser910 and Ser935” value in assay [2] and in assay [6] was 1 to 3 µM each time. Moreover, the “JNK1/2/3 inhibition (KiNativ)” value in [3] (50 mg/kg) and in [3] (100 mg/kg) was 35–40% in each case. In addition, the “effect of the A2016T mutation on inhibition” value in assay [4] is given as “maintains inhibition of the A2016T mutation”. For the same molecule, the “LRRK2 target engagement (KiNativ)” value in assay [5] (10 mg/kg) is 80–90%; in [5] (30–100 mg/kg), “greater than 90%”. The “lowest dose inhibiting Ser910 and Ser935 phosphorylation in mouse brain” value in assay [7] (mouse brain, intraperitoneal delivery) is 50 mg/kg. For the same molecule, the “inhibition of LRRK2 Ser910/Ser935 phosphorylation in brain” value was “partial inhibition” in assay [7] (mouse, intraperitoneal 10 mg/kg) and “partial inhibition” in assay [7] (mouse, intraperitoneal 30 mg/kg). For the same molecule, in assay [7] (mouse, intraperitoneal 50 mg/kg, all tissues), the “inhibition of LRRK2 Ser910/Ser935 phosphorylation in tissues” value is given as “near complete inhibition”. For the same molecule, the “dephosphorylation of Ser910 and Ser935 of LRRK2 in tissues” value in [7] (mouse, intraperitoneal 100 mg/kg, kidney, spleen and brain) is “near complete dephosphorylation”. The “inhibition of kinases other than LRRK2 (KiNativ)” value in assay [8] is given as no more than 50%. In addition, in assay [9], the inhibition at 50 mg/kg was 35 to 40%. Also, the inhibition at 100 mg/kg in assay [9] lay in the range of 35 to 40%. Moreover, the “interactions detected in KinomeScan” value in assay [10] is given as “no interactions detected with kinases other than G2019S LRRK2 with the exception of one mutant form of c-Kit (L576P)”.

As for `COc1cc(N2CCOCC2)ccc1Nc1ncc(F)c(Nc2ccccc2NS(C)(=O)=O)n1` [CZC-25146], in [1], the “inhibition of phosphorylation … in mouse brain” value is listed as “none of these compounds are capable of effectively inhibiting”.

Regarding `COc1cc(C(=O)N2CCC(N3CCN(C)CC3)CC2)ccc1Nc1ncc2c(n1)N(C)c1ccccc1C(=O)N2C` [LRRK2-IN-1, reference compound], the “effect of the A2016T mutation on inhibition” value in assay [4] is “dramatic resistance”. Further, the “LRRK2 inhibition (KiNativ)” value in assay [5] (brain, 100 mg/kg) is given as “no LRRK2 inhibition”. In addition, the “inhibition of phosphorylation … in mouse brain” value in assay [1] is “none of these compounds are capable of effectively inhibiting”.
